Measured values: ChEMBL document CHEMBL1154449, “Synthesis, characterization and in vitro antibacterial activity of thiourea and urea derivatives of steroids” (2008)
Values after ≈ are worked out from the molar mass of the structure shown.

Columns and labels:
Staphylococcus aureus [1] = test: Antibacterial activity against Staphylococcus aureus at 1 mg/disk after 18 hrs at 36 degC by disk diffusion method; assay type: functional
Summary of the method: (§1)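 Disk diffusion. Strains were subcultured in BHI for 18 h at 37 °C, then suspended in saline by McFarland to about […] CFU/mL. The suspension was mixed with sterile antibiotic agar at 40 °C and poured onto plates, and 6.0 mm paper disks were applied. Test compound stock was made in DMSO and diluted to several concentrations applied to disks. Chloramphenicol disks served as positive control and DMSO disks as negative control. Inhibition zone (mm) was read after 18 h at 36 °C.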

Streptococcus pyogenes [2] = test: Antibacterial activity against Streptococcus pyogenes at 1 mg/disk after 18 hrs at 36 degC by disk diffusion method; assay type: functional; summary of the method: as §1
Salmonella typhimurium [3] = test: Antibacterial activity against Salmonella Typhimurium at 1 mg/disk after 18 hrs at 36 degC by disk diffusion method; assay type: functional, Salmonella enterica subsp. enterica serovar Typhimurium; summary of the method: as §1
Escherichia coli [4] = test: Antibacterial activity against Escherichia coli at 1 mg/disk after 18 hrs at 36 degC by disk diffusion method; assay type: functional; summary of the method: as §1
Staphylococcus aureus [5] = test: Antibacterial activity against Staphylococcus aureus after 18 hrs at 37 degC by microdilution method; assay type: functional; settings: in the assay text read “macrodilution” for “microdilution”
Streptococcus pyogenes [6] = test: Antibacterial activity against Streptococcus pyogenes after 18 hrs at 37 degC by microdilution method; assay type: functional; settings: in the assay text read “macrodilution” for “microdilution”
Salmonella typhimurium [7] = test: Antibacterial activity against Salmonella Typhimurium after 18 hrs at 37 degC by microdilution method; assay type: functional, Salmonella enterica subsp. enterica serovar Typhimurium; settings: Salmonella enterica, in the assay text read “macrodilution” for “microdilution”
Escherichia coli [8] = test: Antibacterial activity against Escherichia coli after 18 hrs at 37 degC by microdilution method; assay type: functional
Staphylococcus aureus [9] = test: Antibacterial activity against Staphylococcus aureus at 30 ug/disk after 18 hrs at 36 degC by disk diffusion method; assay type: functional; settings: read-out: IZ
Summary of the method: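 S. aureus subcultured in BHI medium 18 h at 37 °C, then suspended in saline per McFarland protocol; suspension mixed with sterile antibiotic agar at 40 °C and poured as plates. Paper disks (6.0 mm) loaded with DMSO-dissolved compound at graded concentrations; chloramphenicol disk positive control, DMSO disk negative control. Inhibition zone diameter (mm) read after 18 h at 36 °C.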

Streptococcus pyogenes [10] = test: Antibacterial activity against Streptococcus pyogenes at 30 ug/disk after 18 hrs at 36 degC by disk diffusion method; assay type: functional; settings: read-out: IZ; summary of the method: as §1
Salmonella typhimurium [11] = test: Antibacterial activity against Salmonella Typhimurium at 30 ug/disk after 18 hrs at 36 degC by disk diffusion method; assay type: functional, Salmonella enterica subsp. enterica serovar Typhimurium; settings: Salmonella enterica, read-out: IZ; summary of the method: as §1
Escherichia coli [12] = test: Antibacterial activity against Escherichia coli at 30 ug/disk after 18 hrs at 36 degC by disk diffusion method; assay type: functional; settings: read-out: IZ; summary of the method: as §1

| Compound | MIC (Staphylococcus aureus [5]) | MIC (Streptococcus pyogenes [6]) | MIC (Salmonella typhimurium [7]) | MIC (Escherichia coli [8]) | inhibition zone (IZ) (Staphylococcus aureus [1]) | inhibition zone (IZ) (Streptococcus pyogenes [2]) | inhibition zone (IZ) (Salmonella typhimurium [3]) | inhibition zone (IZ) (Escherichia coli [4]) | zone of inhibition at 30 µg/disc (Staphylococcus aureus [9]) | zone of inhibition at 30 µg/disc (Streptococcus pyogenes [10]) | zone of inhibition at 30 µg/disc (Salmonella typhimurium [11]) | zone of inhibition at 30 µg/disc (Escherichia coli [12]) |
| --- | --- | --- | --- | --- | --- | --- | --- | --- | --- | --- | --- | --- |
| CC[C@H](/C=C/[C@@H](C)[C@H]1CC[C@H]2[C@@H]3C4=C[C@]5(C[C@@H](OC(C)=O)CC[C@]5(C)[C@H]3CC[C@]12C)NC(=O)N4)C(C)C | 64 µg/mL (≈ 125 µM) | 128 µg/mL (≈ 251 µM) | 128 µg/mL (≈ 251 µM) | 64 µg/mL (≈ 125 µM) | 14.4 mm | 12.4 mm | 15.2 mm | 16.3 mm | – | – | – | – |
| O=C(N[C@H](CO)[C@H](O)c1ccc([N+](=O)[O-])cc1)C(Cl)Cl [CHLORAMPHENICOL] | – | – | – | – | – | – | – | – | 21 mm | 22.2 mm | 25.2 mm | 20 mm |

Continued by falling MIC (Staphylococcus aureus [5]), values first:

| MIC (Staphylococcus aureus [5]) | MIC (Streptococcus pyogenes [6]) | MIC (Salmonella typhimurium [7]) | MIC (Escherichia coli [8]) | Compound | inhibition zone (IZ) (Staphylococcus aureus [1]) | inhibition zone (IZ) (Streptococcus pyogenes [2]) | inhibition zone (IZ) (Salmonella typhimurium [3]) | inhibition zone (IZ) (Escherichia coli [4]) | zone of inhibition at 30 µg/disc (Staphylococcus aureus [9]) | zone of inhibition at 30 µg/disc (Streptococcus pyogenes [10]) | zone of inhibition at 30 µg/disc (Salmonella typhimurium [11]) | zone of inhibition at 30 µg/disc (Escherichia coli [12]) |
| --- | --- | --- | --- | --- | --- | --- | --- | --- | --- | --- | --- | --- |
| 512 µg/mL (≈ 1320 µM) | 512 µg/mL (≈ 1320 µM) | 512 µg/mL (≈ 1320 µM) | 512 µg/mL (≈ 1320 µM) | CC(C)CCC[C@@H](C)[C@H]1CC[C@H]2[C@@H]3CC=C4C[C@@H](O)CC[C@]4(C)[C@H]3CC[C@]12C [CHOLESTEROL] | 9.2 mm | 7.8 mm | 8.2 mm | 9 mm | – | – | – | – |
| 64 µg/mL (≈ 131 µM) | 128 µg/mL (≈ 263 µM) | 128 µg/mL (≈ 263 µM) | 128 µg/mL (≈ 263 µM) | CC[C@H](/C=C/[C@@H](C)[C@H]1CC[C@H]2[C@@H]3C4=C[C@]5(C[C@@H](Cl)CC[C@]5(C)[C@H]3CC[C@]12C)NC(=O)N4)C(C)C | 16.8 mm | 15.2 mm | 14.4 mm | 14.8 mm | – | – | – | – |
| 64 µg/mL (≈ 127 µM) | 64 µg/mL (≈ 127 µM) | 32 µg/mL (≈ 63.6 µM) | 32 µg/mL (≈ 63.6 µM) | CC[C@H](/C=C/[C@@H](C)[C@H]1CC[C@H]2[C@@H]3C4=C[C@]5(C[C@@H](Cl)CC[C@]5(C)[C@H]3CC[C@]12C)NC(=S)N4)C(C)C | 19.7 mm | 23.2 mm | 18.7 mm | 20.7 mm | – | – | – | – |
| 32 µg/mL (≈ 60.7 µM) | 64 µg/mL (≈ 121 µM) | 32 µg/mL (≈ 60.7 µM) | 32 µg/mL (≈ 60.7 µM) | CC[C@H](/C=C/[C@@H](C)[C@H]1CC[C@H]2[C@@H]3C4=C[C@]5(C[C@@H](OC(C)=O)CC[C@]5(C)[C@H]3CC[C@]12C)NC(=S)N4)C(C)C | 22.5 mm | 21.6 mm | 19.4 mm | 23.4 mm | – | – | – | – |
